Assay results published in ChEMBL document CHEMBL5058577, “EUbOPEN Chemogenomics Library 2 (Multiplex)” (2022).

Test system: U2OS
Experiment: Multiplex assay against U2OS
Format: toxicity, cell-based
Settings: human
Summary of the method: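 On a CQ1 microscope at 37°C and 5% CO2, live cells were imaged after compound addition. They had been stained at seeding with Hoechst33342, BioTracker Green Microtubule Cytoskeleton Dye, MitoTracker Red and Annexin V Alexa Fluor 680. CellPathfinder machine-learning gating assigned cells to Hoechst high-intensity objects or normal cells, normal cells to healthy, pyknosed or fragmented nuclei, and pyknosed cells to mitotic or apoptotic. Tubulin, mitochondrial-mass and membrane-permeability phenotypes are per cents of healthy-nucleus cells.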

[1] = 12 h, 1 µM, compound concentration 1 uM, replicate 1
[2] = 12 h, 1 µM, compound concentration 1 uM, replicate 2
[3] = 12 h, 10 µM, compound concentration 10 uM, replicate 1
[4] = 12 h, 10 µM, compound concentration 10 uM, replicate 2
[5] = 24 h, 1 µM, compound concentration 1 uM, replicate 1
[6] = 24 h, 1 µM, compound concentration 1 uM, replicate 2
[7] = 24 h, 10 µM, compound concentration 10 uM, replicate 1
[8] = 24 h, 10 µM, compound concentration 10 uM, replicate 2
[9] = 48 h, 1 µM, compound concentration 1 uM, replicate 1
[10] = 48 h, 1 µM, compound concentration 1 uM, replicate 2
[11] = 48 h, 10 µM, compound concentration 10 uM, replicate 1
[12] = 48 h, 10 µM, compound concentration 10 uM, replicate 2

N[C@@]1(C(=O)O)CO[C@H]2[C@H](C(=O)O)[C@H]21 [LY-379268]
Population Apoptotic (%) [1]: 85% | Population Fragmented Nuclei (%) [1]: 20% | Population Healthy Nuclei (%) [1]: 76% | Population Hoechst High Intensity Objects (%) [1]: 0% | Population Membrane Permeable-Phenotype (%) [1]: 2% | Population Mitochondria Different-Phenotype (%) [1]: 1% | Population Mitotic Cells (%) [1]: 14% | Population Normal (%) [1]: 99% | Population Pyknosed Nuclei (%) [1]: 3% | Population Tubulin-Different-Phenotype (%) [1]: 1% | Total Cell Count [1]: 211 | Population Apoptotic (%) [2]: 100% | Population Fragmented Nuclei (%) [2]: 17% | Population Healthy Nuclei (%) [2]: 79% | Population Membrane Permeable-Phenotype (%) [2]: 8% | Population Mitochondria Different-Phenotype (%) [2]: 2% | Population Mitotic Cells (%) [2]: 0% | Population Pyknosed Nuclei (%) [2]: 2% | Population Tubulin-Different-Phenotype (%) [2]: 3% | Total Cell Count [2]: 108 | Population Apoptotic (%) [3]: 63% | Population Fragmented Nuclei (%) [3]: 30% | Population Healthy Nuclei (%) [3]: 61% | Population Hoechst High Intensity Objects (%) [3]: 0% | Population Membrane Permeable-Phenotype (%) [3]: 8% | Population Mitochondria Different-Phenotype (%) [3]: 2% | Population Mitotic Cells (%) [3]: 36% | Population Normal (%) [3]: 99% | Population Pyknosed Nuclei (%) [3]: 7% | Population Tubulin-Different-Phenotype (%) [3]: 3% | Total Cell Count [3]: 264 | Population Apoptotic (%) [4]: 80% | Population Fragmented Nuclei (%) [4]: 19% | Population Healthy Nuclei (%) [4]: 77% | Population Hoechst High Intensity Objects (%) [4]: 1% | Population Membrane Permeable-Phenotype (%) [4]: 4% | Population Mitochondria Different-Phenotype (%) [4]: 1% | Population Mitotic Cells (%) [4]: 20% | Population Normal (%) [4]: 98% | Population Pyknosed Nuclei (%) [4]: 3% | Population Tubulin-Different-Phenotype (%) [4]: 1% | Total Cell Count [4]: 143 | Population Apoptotic (%) [5]: 88% | Population Fragmented Nuclei (%) [5]: 20% | Population Healthy Nuclei (%) [5]: 71% | Population Hoechst High Intensity Objects (%) [5]: 1% | Population Membrane Permeable-Phenotype (%) [5]: 1% | Population Mitochondria Different-Phenotype (%) [5]: 1% | Population Mitotic Cells (%) [5]: 11% | Population Normal (%) [5]: 98% | Population Pyknosed Nuclei (%) [5]: 7% | Population Tubulin-Different-Phenotype (%) [5]: 1% | Total Cell Count [5]: 245 | Population Apoptotic (%) [6]: 100% | Population Fragmented Nuclei (%) [6]: 11% | Population Healthy Nuclei (%) [6]: 79% | Population Hoechst High Intensity Objects (%) [6]: 0% | Population Membrane Permeable-Phenotype (%) [6]: 12% | Population Mitochondria Different-Phenotype (%) [6]: 2% | Population Mitotic Cells (%) [6]: 0% | Population Normal (%) [6]: 100% | Population Pyknosed Nuclei (%) [6]: 9% | Population Tubulin-Different-Phenotype (%) [6]: 6% | Total Cell Count [6]: 133 | Population Apoptotic (%) [7]: 81% | Population Fragmented Nuclei (%) [7]: 25% | Population Healthy Nuclei (%) [7]: 66% | Population Hoechst High Intensity Objects (%) [7]: 1% | Population Membrane Permeable-Phenotype (%) [7]: 8% | Population Mitochondria Different-Phenotype (%) [7]: 1% | Population Mitotic Cells (%) [7]: 18% | Population Normal (%) [7]: 98% | Population Pyknosed Nuclei (%) [7]: 7% | Population Tubulin-Different-Phenotype (%) [7]: 2% | Total Cell Count [7]: 284 | Population Apoptotic (%) [8]: 90% | Population Fragmented Nuclei (%) [8]: 16% | Population Healthy Nuclei (%) [8]: 77% | Population Membrane Permeable-Phenotype (%) [8]: 4% | Population Mitochondria Different-Phenotype (%) [8]: 4% | Population Mitotic Cells (%) [8]: 10% | Population Pyknosed Nuclei (%) [8]: 6% | Population Tubulin-Different-Phenotype (%) [8]: 4% | Total Cell Count [8]: 165 | Population Apoptotic (%) [9]: 92% | Population Fragmented Nuclei (%) [9]: 13% | Population Healthy Nuclei (%) [9]: 79% | Population Hoechst High Intensity Objects (%) [9]: 1% | Population Membrane Permeable-Phenotype (%) [9]: 3% | Population Mitochondria Different-Phenotype (%) [9]: 2% | Population Mitotic Cells (%) [9]: 7% | Population Normal (%) [9]: 98% | Population Pyknosed Nuclei (%) [9]: 7% | Population Tubulin-Different-Phenotype (%) [9]: 3% | Total Cell Count [9]: 348 | Population Apoptotic (%) [10]: 100% | Population Fragmented Nuclei (%) [10]: 15% | Population Healthy Nuclei (%) [10]: 72% | Population Hoechst High Intensity Objects (%) [10]: 2% | Population Membrane Permeable-Phenotype (%) [10]: 11% | Population Mitochondria Different-Phenotype (%) [10]: 5% | Population Mitotic Cells (%) [10]: 0% | Population Normal (%) [10]: 97% | Population Pyknosed Nuclei (%) [10]: 12% | Population Tubulin-Different-Phenotype (%) [10]: 5% | Total Cell Count [10]: 178 | Population Apoptotic (%) [11]: 92% | Population Fragmented Nuclei (%) [11]: 24% | Population Healthy Nuclei (%) [11]: 68% | Population Hoechst High Intensity Objects (%) [11]: 2% | Population Membrane Permeable-Phenotype (%) [11]: 9% | Population Mitochondria Different-Phenotype (%) [11]: 2% | Population Mitotic Cells (%) [11]: 7% | Population Normal (%) [11]: 97% | Population Pyknosed Nuclei (%) [11]: 7% | Population Tubulin-Different-Phenotype (%) [11]: 3% | Total Cell Count [11]: 383 | Population Apoptotic (%) [12]: 90% | Population Fragmented Nuclei (%) [12]: 11% | Population Healthy Nuclei (%) [12]: 83% | Population Membrane Permeable-Phenotype (%) [12]: 3% | Population Mitotic Cells (%) [12]: 9% | Population Pyknosed Nuclei (%) [12]: 4% | Total Cell Count [12]: 228

CC(C)(C)c1ccc(S(=O)(=O)Nc2ccc(Cl)cc2C(=O)c2cc[n+]([O-])cc2)cc1 [VERCIRNON]
Population Apoptotic (%) [1]: 77% | Population Fragmented Nuclei (%) [1]: 28% | Population Healthy Nuclei (%) [1]: 61% | Population Hoechst High Intensity Objects (%) [1]: 1% | Population Membrane Permeable-Phenotype (%) [1]: 8% | Population Mitochondria Different-Phenotype (%) [1]: 5% | Population Mitotic Cells (%) [1]: 22% | Population Normal (%) [1]: 98% | Population Pyknosed Nuclei (%) [1]: 10% | Population Tubulin-Different-Phenotype (%) [1]: 4% | Total Cell Count [1]: 307 | Population Apoptotic (%) [2]: 100% | Population Fragmented Nuclei (%) [2]: 15% | Population Healthy Nuclei (%) [2]: 79% | Population Hoechst High Intensity Objects (%) [2]: 0% | Population Mitochondria Different-Phenotype (%) [2]: 4% | Population Mitotic Cells (%) [2]: 0% | Population Normal (%) [2]: 99% | Population Pyknosed Nuclei (%) [2]: 5% | Population Tubulin-Different-Phenotype (%) [2]: 3% | Total Cell Count [2]: 156 | Population Apoptotic (%) [3]: 77% | Population Fragmented Nuclei (%) [3]: 24% | Population Healthy Nuclei (%) [3]: 68% | Population Hoechst High Intensity Objects (%) [3]: 1% | Population Membrane Permeable-Phenotype (%) [3]: 3% | Population Mitochondria Different-Phenotype (%) [3]: 2% | Population Mitotic Cells (%) [3]: 22% | Population Normal (%) [3]: 98% | Population Pyknosed Nuclei (%) [3]: 6% | Population Tubulin-Different-Phenotype (%) [3]: 1% | Total Cell Count [3]: 266 | Population Apoptotic (%) [4]: 50% | Population Fragmented Nuclei (%) [4]: 21% | Population Healthy Nuclei (%) [4]: 77% | Population Hoechst High Intensity Objects (%) [4]: 0% | Population Membrane Permeable-Phenotype (%) [4]: 15% | Population Mitotic Cells (%) [4]: 50% | Population Normal (%) [4]: 99% | Population Pyknosed Nuclei (%) [4]: 1% | Population Tubulin-Different-Phenotype (%) [4]: 15% | Total Cell Count [4]: 123 | Population Apoptotic (%) [5]: 89% | Population Fragmented Nuclei (%) [5]: 25% | Population Healthy Nuclei (%) [5]: 67% | Population Hoechst High Intensity Objects (%) [5]: 1% | Population Membrane Permeable-Phenotype (%) [5]: 8% | Population Mitochondria Different-Phenotype (%) [5]: 5% | Population Mitotic Cells (%) [5]: 10% | Population Normal (%) [5]: 98% | Population Pyknosed Nuclei (%) [5]: 7% | Population Tubulin-Different-Phenotype (%) [5]: 4% | Total Cell Count [5]: 357 | Population Apoptotic (%) [6]: 92% | Population Fragmented Nuclei (%) [6]: 18% | Population Healthy Nuclei (%) [6]: 74% | Population Hoechst High Intensity Objects (%) [6]: 0% | Population Membrane Permeable-Phenotype (%) [6]: 2% | Population Mitochondria Different-Phenotype (%) [6]: 4% | Population Mitotic Cells (%) [6]: 7% | Population Normal (%) [6]: 99% | Population Tubulin-Different-Phenotype (%) [6]: 2% | Total Cell Count [6]: 183 | Population Apoptotic (%) [7]: 76% | Population Fragmented Nuclei (%) [7]: 21% | Population Healthy Nuclei (%) [7]: 72% | Population Hoechst High Intensity Objects (%) [7]: 2% | Population Membrane Permeable-Phenotype (%) [7]: 1% | Population Mitochondria Different-Phenotype (%) [7]: 1% | Population Mitotic Cells (%) [7]: 23% | Population Normal (%) [7]: 97% | Population Pyknosed Nuclei (%) [7]: 5% | Population Tubulin-Different-Phenotype (%) [7]: 1% | Total Cell Count [7]: 297 | Population Apoptotic (%) [8]: 71% | Population Fragmented Nuclei (%) [8]: 22% | Population Hoechst High Intensity Objects (%) [8]: 1% | Population Membrane Permeable-Phenotype (%) [8]: 13% | Population Mitotic Cells (%) [8]: 28% | Population Normal (%) [8]: 98% | Population Pyknosed Nuclei (%) [8]: 4% | Population Tubulin-Different-Phenotype (%) [8]: 15% | Total Cell Count [8]: 160 | Population Apoptotic (%) [9]: 82% | Population Fragmented Nuclei (%) [9]: 19% | Population Healthy Nuclei (%) [9]: 73% | Population Hoechst High Intensity Objects (%) [9]: 3% | Population Membrane Permeable-Phenotype (%) [9]: 5% | Population Mitochondria Different-Phenotype (%) [9]: 3% | Population Mitotic Cells (%) [9]: 17% | Population Normal (%) [9]: 96% | Population Pyknosed Nuclei (%) [9]: 6% | Population Tubulin-Different-Phenotype (%) [9]: 4% | Total Cell Count [9]: 515 | Population Apoptotic (%) [10]: 84% | Population Fragmented Nuclei (%) [10]: 15% | Population Healthy Nuclei (%) [10]: 75% | Population Hoechst High Intensity Objects (%) [10]: 4% | Population Membrane Permeable-Phenotype (%) [10]: 7% | Population Mitochondria Different-Phenotype (%) [10]: 2% | Population Mitotic Cells (%) [10]: 15% | Population Normal (%) [10]: 95% | Population Pyknosed Nuclei (%) [10]: 9% | Population Tubulin-Different-Phenotype (%) [10]: 2% | Total Cell Count [10]: 296 | Population Apoptotic (%) [11]: 79% | Population Fragmented Nuclei (%) [11]: 18% | Population Healthy Nuclei (%) [11]: 75% | Population Hoechst High Intensity Objects (%) [11]: 1% | Population Membrane Permeable-Phenotype (%) [11]: 2% | Population Mitochondria Different-Phenotype (%) [11]: 1% | Population Mitotic Cells (%) [11]: 20% | Population Normal (%) [11]: 98% | Population Pyknosed Nuclei (%) [11]: 5% | Population Tubulin-Different-Phenotype (%) [11]: 1% | Total Cell Count [11]: 414 | Population Apoptotic (%) [12]: 77% | Population Fragmented Nuclei (%) [12]: 26% | Population Healthy Nuclei (%) [12]: 65% | Population Hoechst High Intensity Objects (%) [12]: 2% | Population Membrane Permeable-Phenotype (%) [12]: 8% | Population Mitochondria Different-Phenotype (%) [12]: 5% | Population Mitotic Cells (%) [12]: 22% | Population Normal (%) [12]: 97% | Population Pyknosed Nuclei (%) [12]: 8% | Population Tubulin-Different-Phenotype (%) [12]: 11% | Total Cell Count [12]: 215
